According to ChEMBL document CHEMBL1145831 (J Med Chem, 2003):

Experiments:
[1] = test system: Mus musculus; assay: In vivo antitumor activity against murine pancreatic adenocarcinoma and measured as number of deaths on a schedule of 3,5,7 days and at a total dose of 36 mg/kg; format: ADME, organism-based; parameters: dose 36 mg/kg; settings: 168 h
Procedure, shortened: (§1)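 Mice bearing drug-sensitive murine pancreatic adenocarcinoma Panc-03 were dosed on the listed days at the listed total doses. Dosing solutions were made in water from stock solutions and injected within 20 min. Chlorohydrin solutions were acidified with 0.05% citric acid. Tolerance was recorded as body weight loss and number of deaths.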

[2] = test system: Mus musculus; assay: In vivo antitumor activity against murine pancreatic adenocarcinoma and measured as % weight loss 3,5,7 days and at a total dose of 9 mg/kg; format: functional
Procedure, shortened: (§2)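 Body weight loss was tracked in mice implanted with the Panc-03 murine pancreatic adenocarcinoma. Injections were given within 20 min of aqueous preparation from stock solutions, with chlorohydrins acidified using 0.05% citric acid.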

[3] = test system: Mus musculus; assay: In vivo antitumor activity against murine pancreatic adenocarcinoma and measured as number of deaths on a schedule of 3,5,7 days and at a total dose of 9 mg/kg; format: ADME, organism-based; parameters: dose 9 mg/kg; settings: 168 h; procedure, shortened: as §1
[4] = test system: Mus musculus; assay: In vivo antitumor activity against murine pancreatic adenocarcinoma and measured as % weight loss on a schedule of 3,5,7 days and at a total dose of 36 mg/kg; format: functional; procedure, shortened: as §2
[5] = test system: Mus musculus; assay: In vivo antitumor activity against murine pancreatic adenocarcinoma and measured as % weight loss on a schedule of 3,5,7 days and at a total dose of 18 mg/kg; format: functional; procedure, shortened: as §2
[6] = test system: CCRF-CEM; assay: In vitro growth inhibitory activity in the human CCRF-CEM leukemia cell line.; format: functional, cell-based
Procedure, shortened: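 CCRF-CEM human leukemia cells in log phase, 4.8 × 10⁴ cells per 2 mL well. Medium was RPMI-1640 with 10% dialyzed FBS and 25 mM HEPES. Compounds were serially diluted 1:3 in DMSO and added to duplicate wells, with DMSO-only controls, at 0.5% final DMSO. Cells were exposed 72 h at 37 °C in humidified 5% CO₂, then counted. IC50 in nM.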

[7] = test system: Mus musculus; assay: Ratio of the median tumor weight in the treatment group over the median tumor weight in the control group on a schedule of 3,5,7 days and at a total dose of 36 mg/kg; format: functional
Procedure, shortened: (§3)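 Mice bearing the drug-sensitive murine pancreatic adenocarcinoma Panc-03. Dosing solutions were made in water from stock solutions and injected within 20 min of preparation; chlorohydrins were acidified with 0.05% citric acid. T/C (%) = median tumor weight of the treated group ÷ median tumor weight of controls × 100, calculated when control median tumor weight reached 1 g.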

[8] = test system: Mus musculus; assay: In vivo antitumor activity against murine pancreatic adenocarcinoma and measured as number of deaths on a schedule of 3,5,7 days and at a total dose of 18 mg/kg; format: ADME, organism-based; parameters: dose 18 mg/kg; settings: 168 h; procedure, shortened: as §1
[9] = test system: Mus musculus; assay: Ratio of the median tumor weight in the treatment group over the median tumor weight in the control group on a schedule of 3,5,7 days and at a total dose of 9 mg/kg; format: functional; procedure, shortened: as §3
[10] = test system: Mus musculus; assay: Ratio of the median tumor weight in the treatment group over the median tumor weight in the control group on a schedule of 3,5,7 days and at a total dose of 18 mg/kg; format: functional; procedure, shortened: as §3
[11] = test system: Mus musculus; assay: In vivo antitumor activity against murine pancreatic adenocarcinoma and measured as number of deaths on a schedule of 1-6 days and at a total dose of 162 mg/kg; format: ADME, organism-based; parameters: dose 162 mg/kg; procedure, shortened: as §1
[12] = test system: Mus musculus; assay: In vivo antitumor activity against murine pancreatic adenocarcinoma and measured as % weight loss on a schedule of 1-6 days and at a total dose of 72 mg/kg; format: functional; procedure, shortened: as §1
[13] = test system: Mus musculus; assay: Ratio of the median tumor weight in the treatment group over the median tumor weight in the control group on a schedule of 1-6 days and at a total dose of 162 mg/kg; format: functional
Procedure, shortened: (§4)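 Panc-03 murine pancreatic adenocarcinoma in mice, with injectable solutions prepared in water from stock and given within 20 min; chlorohydrins were acidified with 0.05% citric acid. %T/C is median tumor weight of the treated group over that of the control group × 100, calculated when control median tumor weight reaches 1 g. T/C ≤ 42% is taken as significant activity.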

[14] = test system: Mus musculus; assay: In vivo antitumor activity against murine pancreatic adenocarcinoma and measured as number of deaths on a schedule of 1-6 days and at a total dose of 72 mg/kg; format: ADME, organism-based; parameters: dose 72 mg/kg; procedure, shortened: as §1
[15] = test system: Mus musculus; assay: In vivo antitumor activity against murine pancreatic adenocarcinoma and measured as % weight loss on a schedule of 1-6 days and at a total dose of 162 mg/kg; format: functional; procedure, shortened: as §1
[16] = test system: Mus musculus; assay: Ratio of the median tumor weight in the treatment group over the median tumor weight in the control group on a schedule of 1-6 days and at a total dose of 72 mg/kg; format: functional; procedure, shortened: as §4
[17] = test system: Mus musculus; assay: In vivo antitumor activity against murine pancreatic adenocarcinoma and measured as number of deaths on a schedule of 5-10 day and at a total dose of 210 mg/kg; format: ADME, organism-based; parameters: dose 210 mg/kg; procedure, shortened: as §1
[18] = test system: Mus musculus; assay: Ratio of the median tumor weight in the treatment group over the median tumor weight in the control group on a schedule of 5-10 day and at a total dose of 270 mg/kg; format: functional
Procedure, shortened: (§5)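 Murine pancreatic adenocarcinoma Panc-03 tumors in mice. T/C is the median tumor weight of the treated group over that of controls, ×100, taken when control median tumor weight reaches 1 g. T/C ≤42% counts as significant antitumor activity. Dosing solutions were prepared aqueous from stock solutions and injected within 20 min.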

[19] = test system: Mus musculus; assay: In vivo antitumor activity against murine pancreatic adenocarcinoma and measured as % weight loss on a schedule of 5-10 day and at a total dose of 210 mg/kg; format: functional; procedure, shortened: as §1
[20] = test system: Mus musculus; assay: In vivo antitumor activity against murine pancreatic adenocarcinoma and measured as number of deaths on a schedule of 5-10 day and at a total dose of 402 mg/kg; format: ADME, organism-based; parameters: dose 402 mg/kg; procedure, shortened: as §1
[21] = test system: Mus musculus; assay: Ratio of the median tumor weight in the treatment group over the median tumor weight in the control group on a schedule of 5-10 day and at a total dose of 402 mg/kg; format: functional; procedure, shortened: as §5
[22] = test system: Mus musculus; assay: In vivo antitumor activity against murine pancreatic adenocarcinoma and measured as % weight loss on a schedule of 5-10 day and at a total dose of 402 mg/kg; format: functional; procedure, shortened: as §1
[23] = test system: Mus musculus; assay: In vivo antitumor activity against murine pancreatic adenocarcinoma and measured as % weight loss on a schedule of 5-10 day and at a total dose of 270 mg/kg; format: functional; procedure, shortened: as §1
[24] = test system: Mus musculus; assay: In vivo antitumor activity against murine pancreatic adenocarcinoma and measured as number of deaths on a schedule of 5-10 day and at a total dose of 270 mg/kg; format: ADME, organism-based; parameters: dose 270 mg/kg; procedure, shortened: as §1
[25] = test system: Mus musculus; assay: Ratio of the median tumor weight in the treatment group over the median tumor weight in the control group on a schedule of 5-10 day and at a total dose of 210 mg/kg; format: functional; procedure, shortened: as §4
[26] = test system: Mus musculus; assay: In vivo antitumor activity against murine pancreatic adenocarcinoma and measured as % weight loss on a schedule of 3 days and at a total dose of 2 mg/kg; format: functional; procedure, shortened: as §1
[27] = test system: Mus musculus; assay: In vivo antitumor activity against murine pancreatic adenocarcinoma and measured as number of deaths on a schedule of 3,5 days and at a total dose of 1.6 mg/kg; format: ADME, organism-based; parameters: dose 1.6 mg/kg; settings: 120 h; procedure, shortened: as §1
[28] = test system: Mus musculus; assay: In vivo antitumor activity against murine pancreatic adenocarcinoma and measured as number of deaths on a schedule of 3,5 days and at a total dose of 1 mg/kg; format: ADME, organism-based; parameters: dose 1 mg/kg; settings: 120 h; procedure, shortened: as §1
[29] = test system: Mus musculus; assay: Ratio of the median tumor weight in the treatment group over the median tumor weight in the control group on a schedule of 3 days and at a total dose of 2 mg/kg; format: functional; procedure, shortened: as §4
[30] = test system: Mus musculus; assay: In vivo antitumor activity against murine pancreatic adenocarcinoma and measured as % weight loss on a schedule of 3,5 days and at a total dose of 1.6 mg/kg; format: functional; procedure, shortened: as §1
[31] = test system: Mus musculus; assay: In vivo antitumor activity against murine pancreatic adenocarcinoma and measured as number of deaths on a schedule of 3 days and at a total dose of 2 mg/kg; format: ADME, organism-based; parameters: dose 2 mg/kg; settings: 72 h; procedure, shortened: as §1
[32] = test system: Mus musculus; assay: Ratio of the median tumor weight in the treatment group over the median tumor weight in the control group on a schedule of 3,5 days and at a total dose of 1.6 mg/kg; format: functional; procedure, shortened: as §4
[33] = test system: Mus musculus; assay: In vivo antitumor activity against murine pancreatic adenocarcinoma and measured as % weight loss on a schedule of 3,5 days and at a total dose of 1 mg/kg; format: functional; procedure, shortened: as §1
[34] = test system: Mus musculus; assay: Ratio of the median tumor weight in the treatment group over the median tumor weight in the control group on a schedule of 3,5 days and at a total dose of 1 mg/kg; format: functional; procedure, shortened: as §4
[35] = test system: Mus musculus; assay: In vivo antitumor activity against murine pancreatic adenocarcinoma and measured as number of deaths on a schedule of 3-9 days and at a total dose of 42 mg/kg; format: ADME, organism-based; parameters: dose 42 mg/kg; procedure, shortened: as §1
[36] = test system: Mus musculus; assay: In vivo antitumor activity against murine pancreatic adenocarcinoma and measured as % weight loss on a schedule of 3-10 days and at a total dose of 32 mg/kg; format: functional; procedure, shortened: as §1
[37] = test system: Mus musculus; assay: Ratio of the median tumor weight in the treatment group over the median tumor weight in the control group on a schedule of 3-10 days and at a total dose of 32 mg/kg; format: functional; procedure, shortened: as §4
[38] = test system: Mus musculus; assay: In vivo antitumor activity against murine pancreatic adenocarcinoma and measured as % weight loss on a schedule of 3-9 days and at a total dose of 42 mg/kg; format: functional; procedure, shortened: as §1
[39] = test system: Mus musculus; assay: In vivo antitumor activity against murine pancreatic adenocarcinoma and measured as number of deaths on a schedule of 3-10 days and at a total dose of 32 mg/kg; format: ADME, organism-based; parameters: dose 32 mg/kg; procedure, shortened: as §1
[40] = test system: Mus musculus; assay: Ratio of the median tumor weight in the treatment group over the median tumor weight in the control group on a schedule of 3-9 days and at a total dose of 42 mg/kg; format: functional; procedure, shortened: as §4

## COc1ccc(C[C@H]2NC(=O)/C=C/C[C@@H]([C@H](C)[C@@H](O)[C@@H](Cl)c3ccc(COC(=O)CN)cc3)OC(=O)[C@H](CC(C)C)OC(=O)C(C)(C)CNC2=O)cc1Cl.Cl
[1]
  Death: 3
[2]
  Weight loss: -2%
[3]
  Death: 0
[4]
  Weight loss: -20%
[5]
  Weight loss: -4%
[6]
  IC50: 0.013 nM
[7]
  T/C: 0%
[8]
  Death: 0
[9]
  T/C: 0%
[10]
  T/C: 0%

## COc1ccc(C[C@H]2NC(=O)/C=C/C[C@@H]([C@H](C)[C@@H](O)[C@@H](Cl)c3cccc(C)c3)OC(=O)[C@H](CC(C)C)OC(=O)C(C)(C)CNC2=O)cc1Cl
[11]
  Death: 0
[12]
  Weight loss: 12%
[13]
  T/C: 0%
[14]
  Death: 0
[15]
  Weight loss: 7%
[6]
  IC50: 0.3 nM
[16]
  T/C: 46%

## COc1ccc(C[C@H]2NC(=O)/C=C/C[C@@H]([C@H](C)[C@@H](O)[C@@H](Cl)c3ccccc3)OC(=O)[C@H](CC(C)C)OC(=O)C(C)(C)CNC2=O)cc1Cl
[17]
  Death: 0
[18]
  T/C: 0%
[19]
  Weight loss: -5%
[20]
  Death: 0
[21]
  T/C: 0%
[22]
  Weight loss: -6%
[23]
  Weight loss: -5%
[24]
  Death: 0
[25]
  T/C: 0%

## COc1ccc(C[C@H]2NC(=O)/C=C/C[C@@H]([C@H](C)[C@@H](O)[C@@H](Cl)c3ccc(CN4CCNCC4)cc3)OC(=O)[C@H](CC(C)C)OC(=O)C(C)(C)CNC2=O)cc1Cl.Cl.Cl
[26]
  Weight loss: -26%
[27]
  Death: 0
[28]
  Death: 0
[6]
  IC50: 0.021 nM
[29]
  T/C: 8%
[30]
  Weight loss: -16%
[31]
  Death: 2
[32]
  T/C: 0%
[33]
  Weight loss: -3%
[34]
  T/C: 33%

## COc1ccc(C[C@H]2NC(=O)/C=C/C[C@@H]([C@H](C)[C@H]3O[C@@H]3c3ccccc3)OC(=O)[C@H](CC(C)C)OC(=O)C(C)(C)CNC2=O)cc1Cl [CRYPTOPHYCIN 52]
[35]
  Death: 3
[6]
  IC50: 0.022 nM
[36]
  Weight loss: 1.6%
[37]
  T/C: 3%
[38]
  Weight loss: -9.6%
[39]
  Death: 0
[40]
  T/C: 1%
